Screens (PubChem BioAssay)
This excerpt belongs to a sample that is enriched for hits.
GASC1 inh = inhibitors of human demethylase GASC-1 KDM4C; Q9H3R0; GST-KDM4C 2-372, H3K9me3 peptide, LANCE TR-FRET; inhibition, % at 12.5 µM; 96,000 tested, 0.15% active;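 active = mean replicate inhibition above about 25%, with at least 55% of replicates also reaching it, limit read from the data, passing the limit was not always enough; inconclusive = only one of those two conditions met; inactive = neither condition met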
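Material: N-terminal GST-fused human GASC-1 (KDM4C) fragment, residues 2-372. Input: 10 nM enzyme. Incubation: enzyme reaction 30 min, then detection 60 min, both room temperature. Doses: one test concentration per compound. Read-out basis: inhibition from TR-FRET ratio decrease. Detection: LANCE TR-FRET, excitation 340 nm, emissions 618 and 671 nm.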
T cruzi growth-1 = blocks T. cruzi growth in NIH3T3 culture; inhibition, % at 8.34 µM; T. cruzi beta-gal in NIH3T3, GalScreen luminescence, 90 h; 77,000 tested, 5.9% active;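 active = mean inhibition above about 93%, with at least 55% of replicates each passing it, limit read from the data, passing the limit was not always enough; inconclusive = only one of those two conditions holds; inactive = neither condition holds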
IDH1 mut inh = blocks human IDH1 R132H reductase activity; inhibition, % at 10 µM; AID 624101; diaphorase/resazurin fluorescence, 60 min; 70,000 tested, 0.18% active; in the data active = inhibition above about 34%; inconclusive = no clear call, values can overlap the other calls; inactive = below about 11%;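 also: 0% = DMSO and 100% = no enzyme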
Target sequence (O75874 whole entry R132H): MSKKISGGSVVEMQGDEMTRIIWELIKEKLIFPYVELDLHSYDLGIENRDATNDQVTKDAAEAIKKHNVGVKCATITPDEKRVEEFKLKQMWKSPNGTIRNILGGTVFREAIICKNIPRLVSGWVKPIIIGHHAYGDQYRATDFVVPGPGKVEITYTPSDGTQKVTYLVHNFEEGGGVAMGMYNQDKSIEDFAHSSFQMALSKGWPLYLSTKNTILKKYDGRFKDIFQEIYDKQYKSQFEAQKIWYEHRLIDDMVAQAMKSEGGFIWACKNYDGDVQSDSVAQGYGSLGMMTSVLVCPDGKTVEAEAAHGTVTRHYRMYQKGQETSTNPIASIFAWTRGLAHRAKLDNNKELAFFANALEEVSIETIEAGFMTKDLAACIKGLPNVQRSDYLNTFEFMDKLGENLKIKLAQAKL
T cruzi growth-2 = inhibitors of T. cruzi proliferation; shares compounds with T cruzi growth-1; T. cruzi beta-gal in NIH3T3, GalScreen luminescence, 90 h; inhibition, % at 8.35 µM; 5,600 tested, 72% active; AID 651739;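 active = mean replicate inhibition above about 95% and at least 55% of replicates individually reaching it, limit read from the data; inconclusive = only one of the two criteria is met; inactive = neither criterion is met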
T cruzi growth-3 = inhibitors of T. cruzi proliferation; shares compounds with T cruzi growth-1; T. cruzi beta-gal in NIH3T3, GalScreen luminescence, 90 h; inhibition, % at 2.09 µM; 5,600 tested, 21% active;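 active = mean inhibition above about 95%, with at least 55% of replicates also reaching it, limit read from the data; inconclusive = meets just one of the two conditions; inactive = meets neither condition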;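 also: plate controls were neutral control median for no effect and positive control median for full effect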
NIH3T3 tox = NIH/3T3 (mouse) viability loss. shares compounds with T cruzi growth-1. NIH/3T3 viability, CellTiter-Glo ATP luminescence, 90 h. cytotoxicity (signal decrease), % at 8.35 µM. 5,600 tested, 14% active. AID 651742;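 active = mean signal decrease across replicates above about 35% based on untreated-well scatter, with enough replicates individually passing, limit read from the data; inconclusive = no rule stated though some were filed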;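 also: 0% = median of neutral control wells and 100% = median of positive control wells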
3T3 cytotox 2 = NIH/3T3 (mouse) viability loss; NIH/3T3 viability, CellTiter-Glo ATP luminescence, 90 h; 5,600 tested, 56% active; shares compounds with T cruzi growth-1; inhibition, % at 24.9 µM;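 active = mean loss of cell viability signal at or above a set limit, and enough replicates individually reaching it; inconclusive = meets only the mean limit or only the replicate share; inactive = meets neither condition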;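 also: 0% = median of neutral control wells and 100% = median of positive control wells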
Active calls of the source: *; ? = inconclusive; nt = no result shown; + = active, no number.

SMILES | GASC1 inh | T cruzi growth-1 | IDH1 mut inh | T cruzi growth-2 | T cruzi growth-3 | NIH3T3 tox | 3T3 cytotox 2
O=C(Nc1cccc(F)c1)N1CCCCN2[C@@H](CO)[C@@H](c3ccc(-c4ccncc4)cc3)[C@@H]2C1 | -1 | ? | nt | 104* | 83 | 23 | 43*
CN(C)CC(=O)Nc1ccc2c(c1)[C@@H]1C[C@H](CC(=O)N3CCN(C)CC3)O[C@H](CO)[C@@H]1O2 | 1 | -5 | 0 | nt | nt | nt | nt
CO[C@H]1CN(C)C(=O)c2ccc(NC(=O)c3ccccc3F)cc2OC[C@H](C)N(CC2CCOCC2)C[C@H]1C | 0 | nt | 0 | nt | nt | nt | nt
CCNC(=O)C[C@@H]1CC[C@H](NS(=O)(=O)c2ccc(F)cc2)[C@@H](CO)O1 | 0 | nt | 0 | nt | nt | nt | nt
C/C=C/c1ccccc1[C@H]1[C@@H](CO)N(C(=O)Nc2ccccc2F)[C@H]1C#N | -1 | nt | nt | nt | nt | nt | nt
C[C@@H]1CCCCO[C@H](CN(C)C(=O)CCCN(C)C)[C@H](C)CN([C@@H](C)CO)C(=O)c2cc(NC(=O)Cc3ccccc3)ccc2O1 | 1 | 48 | 2 | nt | nt | nt | nt
COc1ccccc1NC(=O)N(C)C[C@H]1Oc2ncc(C#CC(C)C)cc2C(=O)N([C@H](C)CO)C[C@@H]1C | 1 | 7 | 0 | nt | nt | nt | nt
Cc1noc(C)c1S(=O)(=O)Nc1ccc2c(c1)C(=O)N([C@H](C)CO)C[C@@H](C)[C@@H](CN(C)Cc1ccc(C(F)(F)F)cc1)OCCCC[C@H](C)O2 | 0 | 87 | 4 | nt | nt | nt | nt
C[C@@H]1CCCCO[C@@H](CN(C)C(=O)Nc2ccc3c(c2)OCO3)[C@@H](C)CN([C@@H](C)CO)C(=O)c2cc(NC(=O)Nc3cccc4ccccc34)ccc2O1 | -1 | nt | 0 | nt | nt | nt | nt
COc1cc2c(c(OC)c1OC)C[C@H]1COC(=O)[C@@H]1Cc1c-2cc(OC)c(OC)c1OC | nt | nt | 0 | nt | nt | nt | nt
COc1ccc(-c2ccc3n(c2=O)C[C@@H]2[C@@H](CO)[C@H](C(=O)N(C)C)N(CC4CCCC4)[C@H]32)cc1 | 9 | -4 | nt | nt | nt | nt | nt
CC(C)CC#Cc1cnc2c(c1)C(=O)N([C@@H](C)CO)C[C@@H](C)[C@@H](CN(C)C(=O)c1ccccc1F)O2 | 0 | 28 | 0 | nt | nt | nt | nt
CCCC(=O)Nc1ccc2c(c1)C(=O)N(C)[C@H]1CC[C@H](CC(=O)NCCN3CCCCC3)O[C@H]1CO2 | 2 | -22 | nt | nt | nt | nt | nt
N#C[C@@H]1[C@H](c2ccc(-c3cccc(F)c3)cc2)[C@H](CO)N1S(=O)(=O)c1cccc(F)c1 | -1 | 102* | nt | 107* | 89 | 10 | 54*
CCCN(C)C[C@H]1Oc2ncc(-c3cccc(C#N)c3)cc2C(=O)N([C@@H](C)CO)C[C@H]1C | 0 | 40 | -1 | nt | nt | nt | nt
C[C@@H]1CN([C@@H](C)CO)S(=O)(=O)c2ccc(C#CC3CC3)cc2O[C@@H]1CN(C)C(=O)c1ccccc1 | -2 | 94 | -3 | nt | nt | nt | nt
CN1[C@@H]2c3ccc(-c4ccc(F)cc4)c(=O)n3C[C@@H]2[C@@H](CO)[C@@H]1C(=O)Nc1ccccc1 | 1 | + | nt | -21 | -34 | -27 | -5
C[C@@H]1CN([C@H](C)CO)S(=O)(=O)c2ccc(C#CCC3CCCC3)cc2O[C@@H]1CN(C)C(=O)c1cnccn1 | -1 | 12 | nt | nt | nt | nt | nt
COc1cccc(-c2ccc3c(c2)O[C@@H](CN(C)Cc2cccnc2)[C@H](C)CN([C@H](C)CO)S3(=O)=O)c1 | 4 | 112* | 10 | ? | 92 | 56* | 104*
C[C@H](CO)N1C[C@H](C)[C@H](CN(C)C(=O)Nc2ccc3c(c2)OCO3)OCCCC[C@H](C)Oc2ccc(NC(=O)C3CCCCC3)cc2C1=O | -2 | 97* | nt | 109* | 46 | -10 | -19
C[C@@H]1CN([C@H](C)CO)C(=O)c2cc(NS(=O)(=O)c3ccc(F)cc3)ccc2O[C@@H](C)CCCCO[C@H]1CN(C)S(=O)(=O)c1ccc(Cl)cc1 | 0 | ? | nt | 105* | 113* | -1 | 13
C[C@@H]1CN([C@@H](C)CO)S(=O)(=O)c2ccc(C#Cc3ccc(F)cc3)cc2O[C@H]1CN(C)S(=O)(=O)c1ccc(F)cc1 | -4 | 115* | nt | 103* | 116* | ? | 55*
C=CCN1CCN(c2nc3ccccc3nc2C#N)CC1 | nt | nt | 0 | nt | nt | nt | nt
Cc1ccc(S(=O)(=O)N(C)C[C@@H]2Oc3cc(C#CC4CCCC4)ccc3S(=O)(=O)N([C@@H](C)CO)C[C@@H]2C)cc1 | -2 | 125* | -4 | 93 | 112* | 8 | 40*
COc1ccc(/C=C/C(=O)CC(=O)/C=C/c2cccc(O)c2OC)cc1O | nt | nt | -2 | nt | nt | nt | nt
SMILES | GASC1 inh | T cruzi growth-1 | IDH1 mut inh | T cruzi growth-2 | T cruzi growth-3 | NIH3T3 tox | 3T3 cytotox 2
CCS(=O)(=O)N1CCCCN2[C@H](CO)[C@@H](c3ccc(C#Cc4ccccn4)cc3)[C@@H]2C1 | 0 | 86 | nt | nt | nt | nt | nt
CCCC#Cc1ccc2c(c1)O[C@@H](CN(C)S(=O)(=O)c1cccc(F)c1)[C@@H](C)CN([C@H](C)CO)S2(=O)=O | -1 | 124* | -2 | 104* | 85 | 17 | 19
C[C@H]1CN([C@@H](C)CO)S(=O)(=O)c2ccc(C#Cc3ccccc3)cc2O[C@@H]1CN(C)S(=O)(=O)c1cn(C)cn1 | -4 | ? | -3 | 112* | 54 | 41* | 36*
CO[C@@H]1CN(C)C(=O)c2cc(NC(=O)Nc3ccc(C(F)(F)F)cc3)ccc2OC[C@H](C)NC[C@H]1C | -1 | -132 | 0 | nt | nt | nt | nt
COc1ccc(NC(=O)Nc2ccc3c(c2)C(=O)N([C@@H](C)CO)C[C@H](C)[C@H](CN(C)C(=O)Nc2ccc4c(c2)OCO4)OCCCC[C@H](C)O3)cc1 | 11 | ? | nt | 108* | 42 | 7 | -12
CC(C)CC#Cc1ccc2c(c1)O[C@H](CN(C)C(=O)c1ccccc1)[C@@H](C)CN([C@@H](C)CO)S2(=O)=O | -4 | 122* | 0 | 102* | 93 | 34 | 105*
COc1cccc(S(=O)(=O)N(C)C[C@H]2OCc3ccccc3-c3ccccc3C(=O)N([C@H](C)CO)C[C@@H]2C)c1 | 0 | ? | 0 | 82 | 7 | -16 | 16
N#C[C@@H]1[C@H](c2ccc(C#Cc3ccccc3F)cc2)[C@@H](CO)N1C(=O)c1cccnc1 | 1 | 78 | nt | nt | nt | nt | nt
COc1ccccc1S(=O)(=O)N(C)C[C@H]1OCc2cnnn2CCCC(=O)N([C@H](C)CO)C[C@@H]1C | 0 | 23 | 2 | nt | nt | nt | nt
COc1cccc(-c2ccc3c(c2)[C@H]2[C@H](CCN2S(=O)(=O)c2ccccc2C)[C@H](CO)N3C)c1 | -1 | 73 | nt | nt | nt | nt | nt
O=C(C1CCCC1)N1CCCCN2[C@H](CO)[C@@H](c3ccc(C#CC4CC4)cc3)[C@H]2C1 | nt | 109* | nt | 107* | 58 | 13 | 49*
CS(=O)(=O)N1[C@H](CO)[C@@H](c2ccc(C#CC3CCCCC3)cc2)[C@@H]1C#N | 0 | 93 | nt | nt | nt | nt | nt
CN(C)C(=O)c1ccc(-c2ccc3c(c2)[C@H]2[C@H](CCN2C(=O)Cc2ccccn2)[C@@H](CO)N3C)cc1 | 2 | ? | nt | 106* | 46 | -5 | -8
C[C@H]1CN([C@@H](C)CO)C(=O)c2cccc(NS(=O)(=O)c3ccc(Cl)cc3)c2O[C@H]1CN(C)S(=O)(=O)c1ccccc1 | -2 | 43 | -1 | nt | nt | nt | nt
